Hits are enriched below; roughly 1.6% of the tested compounds scored in any of these assays.
NOD2 RIPK2 PPI: blocks binding of human NOD2 to RIPK2; 360,000 tested, 0.38% active; CHO BLA complementation NOD2-RIPK2, CCF4 ratio; AID 624267; O43353; inhibition, % at 4.98 µM; in the data active means inhibition above about 21%;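 further: 0% = vehicle only and 100% = reference blocker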
Target sequence (O43353 whole entry, looked up): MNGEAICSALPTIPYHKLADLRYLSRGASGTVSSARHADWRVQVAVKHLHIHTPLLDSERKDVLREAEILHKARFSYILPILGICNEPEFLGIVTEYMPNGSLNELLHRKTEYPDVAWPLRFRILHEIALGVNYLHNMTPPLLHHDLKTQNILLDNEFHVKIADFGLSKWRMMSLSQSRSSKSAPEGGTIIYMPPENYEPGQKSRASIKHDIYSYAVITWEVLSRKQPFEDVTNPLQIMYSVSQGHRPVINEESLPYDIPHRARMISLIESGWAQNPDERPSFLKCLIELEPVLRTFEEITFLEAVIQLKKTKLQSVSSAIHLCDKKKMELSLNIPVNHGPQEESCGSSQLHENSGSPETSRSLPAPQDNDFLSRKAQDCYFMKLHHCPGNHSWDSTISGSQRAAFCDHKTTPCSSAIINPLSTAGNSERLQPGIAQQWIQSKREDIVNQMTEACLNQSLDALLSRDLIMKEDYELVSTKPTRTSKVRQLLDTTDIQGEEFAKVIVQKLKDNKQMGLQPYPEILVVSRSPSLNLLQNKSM
Hep lipid drop: hepatic lipid droplet formation modulation; AML12 mouse hepatocytes, oleate lipid droplets, BODIPY imaging; inhibition, % at 6.5 µM; 240,000 tested, 0.4% active; AID 1656;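 active means lipid droplet intensity inhibited by at least 50%, with more than 500 cells counted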
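Technique: fluorescence imaging, 20x objective, two fields per well / Assay system: AML12 hepatocytes (mouse) / Measure: % inhibition of lipid droplet signal / Doses: 6.5 µM single-point dosing / Incubation: overnight exposure / Reagent: 100 µM oleic acid challenge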
SR-BI DiI-HDL act: activators of SR-BI mediated HDL lipid uptake; CHO ldlA[mSR-BI] cells, DiI-HDL uptake fluorescence, 3 h; 100 = double the neutral-control signal; activation, % at 12.5 µM; 320,000 tested, 0.096% active;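 active means mean replicate activation of at least 60% and every replicate at or above 60%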;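 further: 0% = median plate neutral-control signal and 100% = twice that signal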
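Assay system: CHO ldlA[mSR-BI] cells, LDL receptor-null, SR-BI overexpressing; medium: Ham's F12 with 0.5% BSA, HEPES 25 mM, pH 7.4; also added: DiI-HDL 10 µg/mL; timing: 3 h uptake period with compound, 37 °C; signal: DiI fluorescence, bottom read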
TLR4-MyD88 BLA: blocks binding of human TLR4 to MyD88; HeLa CL3-4 TLR4/MyD88 BLA complementation, FRET ratio; AID 861; inhibition, % at 8.4 µM; 200,000 tested, 0.18% active; O00206+Q99836; in the data active means inhibition above about 25%;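 further: 0% = vehicle and 100% = reference inhibitor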
SR-BI HDL uptake: inhibitors of mouse SR-BI mediated HDL lipid uptake; Q61009; ldlA[mSR-BI] CHO cells, DiI-HDL uptake fluorescence, 3 h; inhibition, % at 12.5 µM; 320,000 tested, 0.96% active;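 active means mean replicate inhibition of at least 70% and a set share of replicates each scoring 70 or more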;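 further: 0% = median of neutral control wells and 100% = median of positive control wells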
TLR9-MyD88 inh: blocks human TLR9 binding to MyD88. inhibition, % at 4.98 µM. 340,000 tested, 0.21% active. Q9NR96+Q99836. CHO BLA complementation TLR9-MyD88, CCF4 FRET ratio;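 active means inhibition above the mean over all tested compounds plus 3 SD, cut at about 21% in these data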;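 further: 0% = DMSO only wells and 100% = clavulanate BLA inhibitor control wells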
Hep lipid conf: hepatic lipid droplet formation inhibition, confirmed; shares compounds with Hep lipid drop; AML12 mouse hepatocytes, BODIPY lipid droplet imaging; droplets induced with 100 µM oleic acid; inhibition, % at 5.2 µM; 870 tested, 65% active;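 active means inhibition of lipid droplet metric at least 50%, with more than 300 cells in each of four replicates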;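 further: plate controls were DMSO with oleic acid for no effect and 5 µM Triacsin-C for full effect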
AML12 tox img: AML12 hepatocyte cytotoxicity (counter-screen). AML12 mouse hepatocytes, DAPI nuclear morphology cytotoxicity imaging; active compounds read high; cells fed 100 µM oleate overnight. shares compounds with Hep lipid drop. AID 463200. 870 tested, 3% active. z-score at 5 µM; in the data active means z-score above about 6.3;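 further: compound exposure lasted overnight at 37 °C before fixation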
AML12 tox ATP: confirmation of cytotoxicity in AML12 mouse hepatocytes; shares compounds with Hep lipid drop; cytotoxicity, % at 50 µM; 530 tested, under 10 active; AML12 mouse hepatocyte viability, ATP luminescence; cells loaded with 100 µM oleic acid;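 active means cytotoxicity above 50% in each of four replicates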;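 further: compound exposure lasted overnight at 37 °C before the ATP read; 0% = DMSO-treated cells and 100% = wells with no cells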
Starred values were filed as active, the others as inactive; . = not tested or not shown.

SMILES | NOD2 RIPK2 PPI | Hep lipid drop | SR-BI DiI-HDL act | TLR4-MyD88 BLA | SR-BI HDL uptake | TLR9-MyD88 inh | Hep lipid conf | AML12 tox img | AML12 tox ATP
O=C1c2cccc3cccc(c23)C(=O)N1Cc1cccnc1 | -6 | -1 | 10 | . | -10 | 9 | . | . | .
CNc1nc(-c2ccc3c(c2)CCN3C(=O)c2cccc(F)c2)cs1 | 5 | 5 | . | . | . | 4 | . | . | .
COc1ccc(Cl)cc1CNCCCSc1ncccn1 | -7 | 50* | . | . | . | 3 | 20 | 0.24 | .
CCOC(=O)C1CCC(CN(Cc2ccccc2)S(=O)(=O)c2ccc([N+](=O)[O-])cc2)CC1 (stereo unspecified) | -2 | 59* | 16 | -1 | -16 | -7 | 82* | -0.46 | 6
CCOc1ccccc1NC(=O)N1CCCC1C(=O)NCc1cccs1 (stereo unspecified) | 6 | 74* | -4 | . | 4 | 7 | 94* | 0.2 | 10
Cc1cnc(C(=O)OCC(=O)c2cc(C)n(CCc3ccc(F)cc3)c2C)cn1 | -12 | . | . | . | . | 5 | . | . | .
Cc1nn(CC(=O)Nc2cccc(C(F)(F)F)c2)c(=O)c2cccn12 | -7 | 0 | 9 | . | -9 | -7 | . | . | .
Cc1cc(NC(=O)OC2CCCCC2)ccc1[N+](=O)[O-] | -2 | 2 | -28 | . | 28 | -2 | . | . | .
CCc1ccccc1NS(=O)(=O)c1cc2c(cc1C)n(C)c(=O)c(=O)n2C | -2 | 85* | 13 | . | -13 | -8 | 105* | -0.21 | 9
CCNC(=S)N1CCc2cc(OC)c(OC)cc2C1COc1ccccc1OC (stereo unspecified) | -8 | 62* | -60 | -14 | 60 | -1 | 93* | -0.38 | 3
COc1ccc2nc(N=Nc3c(O)ccc4ccccc34)sc2c1 | . | 50* | . | -10 | . | . | 6 | -0.12 | .
CCCCc1ccc(NC(=O)CSc2nnc(C)c(=O)n2N)cc1 | -7 | 81* | 9 | . | -9 | -3 | 106* | 0.44 | 21
Cc1ccccc1NC(=O)CCc1c(C)nn(-c2ccc(N3CCOCC3)nn2)c1C | -7 | 5 | -62 | . | 62 | -5 | . | . | .
CCCCc1ccc(N=N/C(C(=O)Nc2cc(OC)c(NC(C)=O)cc2OC)=C(/C)O)cc1 | -2 | 96* | -87 | 17 | 87* | -6 | 0 | -0.68 | .
CCOc1ccc(CCNC(=O)CSCc2ccc(C)cc2)cc1OCC | -2 | 88* | -32 | 5 | 32 | 5 | 109* | -0.82 | .
O=C(COC(=O)COc1ccc(Cl)cc1Cl)Nc1cccnc1Cl | -3 | 50* | 20 | 1 | -20 | -6 | 12 | -1 | .
COc1ccc(N2CCN(C(=O)C3CCN(S(=O)(=O)c4cccs4)CC3)CC2)cc1 | -12 | 3 | 18 | 5 | -18 | -9 | . | . | .
CCOc1ccc(C(=O)Nc2ccc(NC(=S)NC(=O)CC)cc2)cc1Cl | 0 | 50* | -36 | 5 | 36 | 0 | 102* | 0.14 | 7
COc1cccc(N2CCN(CC(=O)Nc3nnc(-c4ccccc4)s3)CC2)c1 | 4 | 59* | -31 | 0 | 31 | -1 | 95* | 0.5 | 15
c1ccc2c(c1)ccc1ccccc12 | -11 | . | 0 | . | 0 | -10 | . | . | .
Cc1csc(NC(=O)CSc2nnc(NC(=O)COc3ccc(Cl)cc3)s2)n1 | -6 | 2 | 32 | -1 | -32 | -4 | . | . | .
Cc1nc2sccn2c(=O)c1Cl | -5 | . | 17 | 1 | -17 | 0 | . | . | .
COC(=O)Cn1c(O)c(N=NC(=O)CNC(=O)COc2cccc(C)c2)c2ccccc21 | -2 | 68* | 11 | . | -11 | -11 | 25 | -1.1 | .
Cc1ccc(CN2CCN(c3ccccc3)CC2)o1 | -3 | 75* | -9 | . | 9 | 4 | 39 | -0.22 | .
CCCCN(C(=O)CCC(=O)Nc1cc(C)on1)C(C(=O)NC1CCCC1)c1ccc(OCC)cc1 (stereo unspecified) | 0 | 74* | 14 | . | -14 | -4 | 91* | -0.33 | 9
SMILES | NOD2 RIPK2 PPI | Hep lipid drop | SR-BI DiI-HDL act | TLR4-MyD88 BLA | SR-BI HDL uptake | TLR9-MyD88 inh | Hep lipid conf | AML12 tox img | AML12 tox ATP
COc1cc(NC(=O)c2ccco2)c(OC)cc1NC(=O)Nc1ccccc1Cl | -1 | 82* | -94 | -9 | 94* | -6 | 114* | 0.93 | 10
Cc1ccc2oc(-c3cccc(NC(=O)c4ccccn4)c3)nc2c1 | 3 | . | -8 | . | 8 | -5 | . | . | .
CC(=O)/C(=N\Nc1ccccc1Cl)Sc1cccc2cccnc12 | -2 | -3 | -6 | -21 | 6 | -1 | . | . | .
CCOc1ccc(CCNC(=O)CCNC(=O)c2ccccc2Cl)cc1OCC | -9 | 68* | -7 | . | 7 | 4 | 88* | 0.71 | 13
CC(C)Oc1ccc(C(=O)OC(C)C(=O)Nc2nc(-c3cccc([N+](=O)[O-])c3)cs2)cc1 (stereo unspecified) | 6 | 91* | -50 | -13 | 50 | 7 | 97* | 0.34 | 10
COc1ccc(-c2cc(C(=O)Nc3c(C)n(C)n(-c4ccccc4)c3=O)c3ccccc3n2)c(OC)c1 | -8 | -2 | -69 | . | 69 | -6 | . | . | .
CCCOc1ccc(C(=O)OCC(=O)NCCc2ccc(OCC)c(OCC)c2)cc1OC | -10 | 88* | -33 | . | 33 | -10 | 110* | -0.66 | 8
CCCn1nc2cc(C(=O)NCc3ccc(OC(F)(F)F)cc3)ccc2c1OCC | -5 | 67* | -14 | -8 | 14 | 3 | 98* | -0.66 | 6
O=C(/C=C/N1CCOCC1)c1cc2ccccc2o1 | 2 | -1 | 4 | -2 | -4 | -1 | . | . | .
CCCCc1ccc(NC(=O)CSc2nc3ncccc3[nH]2)cc1 | -4 | 52* | 26 | . | -26 | 4 | 92* | -0.43 | 30
O=S(=O)(Nc1ccc(Br)cc1)c1cccc2nonc12 | -5 | -5 | -1 | . | 1 | -6 | . | . | .
CNc1cccc(-c2ccccc2CO)n1 | 2 | . | . | . | . | . | . | . | .
CCCCNC(=O)C1(C)CCCCN1Cc1ccccc1-c1ccccc1 (stereo unspecified) | -1 | . | . | . | . | . | . | . | .

Screening data from PubChem.
